Legend:
[1] = Ratio of drug level in brain to plasma in Sprague-Dawley rat at 5 mg/kg, sc after 1 hr; type: ADME, organism-based; set-up: dose 5 mg/kg, route subcutaneous; details: brain and plasma, read-out: BPR
Outline: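 Male Sprague–Dawley rats (n = 3 per time point) received 5 mg/kg subcutaneously. Plasma (cardiac puncture after CO2 euthanasia), brain and CSF were collected at 0.5, 1, 2 and 4 h. Drug levels were measured by LC/MS/MS. Ratio is taken from the average brain and plasma concentrations at 1 h.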

[2] = tested on: MDR; assay: Permeability from apical to basolateral side of MDCK cells over expressing MDR; details: dog, MDCK-MDR1

Kp at 1 h [1] | Papp (apical to basal) [2] [×10⁻⁶ cm/s] | Compound
1.86 |  | COc1ccccc1[C@H]1CN(c2cc(-c3ccncn3)cc(=O)n2C)CCO1
0.96 |  | Cn1c(N2CCC(O)(c3ccccc3)CC2)cc(-c2ccncn2)cc1=O
 | 13.9 | Cc1cc(-c2cc(-c3ccccc3)nc(=O)[nH]2)ccc1O
0.35 |  | COc1ccccc1CCNc1cc(-c2ccncn2)cc(=O)n1C

From ChEMBL document CHEMBL1681660, “6-amino-4-(pyrimidin-4-yl)pyridones: novel glycogen synthase kinase-3β inhibitors” (Bioorg Med Chem Lett, 2011)
